# Hits are enriched below; roughly 3.8% of the tested compounds scored in any of these assays.
# NPY-Y1 PAM-ag: NPY-Y1 receptor potentiators or agonists, primary screen, cell-based | activation, % at 3.6 µM | actives 0.37% (n = 220,000) | NPY-Y1 expressing cells, potentiator/agonist activation; in the data active = activation above about 33%, passing the limit was not always enough;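 also: cells stimulated with NPY at EC10 then isoproterenol at EC100; 0% = low agonist plus stimulus and 100% = saturating agonist plus stimulus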
# Target sequence (P25929 whole entry, looked up): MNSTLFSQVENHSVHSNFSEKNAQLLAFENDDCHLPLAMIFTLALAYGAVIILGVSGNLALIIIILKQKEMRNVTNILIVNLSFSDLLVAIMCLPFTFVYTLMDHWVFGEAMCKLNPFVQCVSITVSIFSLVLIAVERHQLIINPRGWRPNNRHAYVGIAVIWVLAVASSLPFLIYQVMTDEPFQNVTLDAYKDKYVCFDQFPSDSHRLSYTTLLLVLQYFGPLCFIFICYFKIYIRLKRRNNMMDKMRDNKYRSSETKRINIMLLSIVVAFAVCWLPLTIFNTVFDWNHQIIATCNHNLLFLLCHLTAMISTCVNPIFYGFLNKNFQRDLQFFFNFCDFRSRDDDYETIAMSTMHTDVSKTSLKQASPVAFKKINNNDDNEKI
# NPY-Y1 antag: NPY-Y1 receptor antagonists, primary screen, cell-based | HEK293-CNG Y1 cells, membrane potential fluorescence; NPY at EC95, then isoproterenol | Neuropeptide Y receptor type 1 (Homo sapiens), P25929 | actives 1% (n = 200,000) | inhibition, % at 3.6 µM;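 active = inhibition above the campaign mean inhibition of all tested compounds plus 3 SD, cut at about 20% in these data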;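 also: 0% = DMSO wells given NPY plus isoproterenol and 100% = isoproterenol alone without NPY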
#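 Benchmarks – high control isoproterenol alone, low control NPY with isoproterenol · Material – HEK293 Y1/CNG channel cell line · Times – dye 3 h, compound 60 min room temperature, stimulation 45 min · Probe or stimulus – NPY (25 nM), isoproterenol (1 µM), Ro 20-1724 (25 µM) · Evaluation – % inhibition of NPY effect · Signal – fluorescence, membrane potential probe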
# RAM network inh: inhibitors of the yeast RAM network, primary screen, dse1pr::URA3 reporter, 5-FOA selection; S. cerevisiae dse1pr::URA3 reporter, 5-FOA growth OD615, 2 d; analog-sensitive cbk1-as2 kinase mutant strain; actives 1.8% (n = 190,000); inhibition, % at 50 µM;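 active = inhibition above a set limit, 3 SD over mean compound inhibition, cut at about 8.4% in these data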;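 also: 0% = DMSO-only wells with no growth and 100% = 10 µM 1-NA-PP1 full growth; inhibition rescues growth on 5-FOA so higher OD means more RAM inhibition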
# NPY-Y2 antag: NPY-Y2 receptor antagonists, primary screen, cell-based. Neuropeptide Y receptor type 2 (Homo sapiens), P49146. NPY-Y2 expressing cells, antagonist mode. actives 0.99% (n = 140,000). AID 793, 2007. inhibition, % at 2.7 µM; in the data active = inhibition above about 17%;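 also: 0% = vehicle with agonist challenge and 100% = reference antagonist with challenge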
# NPY-Y2 PAM-ag: NPY-Y2 potentiators or agonists, primary screen, cell-based; cells expressing NPY-Y2, potentiator/agonist read-out; Neuropeptide Y receptor type 2 (Homo sapiens), P49146; actives 0.45% (n = 220,000); AID 1359, 2008; activation, % at 3.6 µM; in the data active = activation above about 27%;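 also: cells stimulated with NPY near EC25 plus isoproterenol at EC100; 0% = vehicle plus submaximal agonist and 100% = vehicle plus saturating agonist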
# INS promoter inh: inhibitors of insulin promoter-driven GFP, primary screen, imaging, TRM-6 cells, eGFP reporter, cell count | AID 1273, 2008 | inhibition, % at 2 µM | reporter expression induced with tamoxifen | actives 0.9% (n = 130,000);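 active = inhibition above the mean plus 3 SD, with well images judged a real hit on visual review, cut at about 60% in these data, passing the limit was not always enough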
# An asterisk follows results filed as active; ? = inconclusive; . = not tested or not shown.
SMILES,NPY-Y1 PAM-ag,NPY-Y1 antag,RAM network inh,NPY-Y2 antag,NPY-Y2 PAM-ag,INS promoter inh
CCCC(c1nnnn1Cc1ccco1)N1CCN(c2ccccc2)CC1 (centres undefined),6.0,4.1,2.5,.,-13.3,.
COC(=O)CSc1nnc(-c2ccc(S(=O)(=O)NCc3cccs3)cc2)o1,101.0*,-13.5,3.6,1.5,84.4*,.
O=C(Nc1ccccn1)c1ccc(Cl)c([N+](=O)[O-])c1,-0.9,8.3,1.1,.,-7.5,21.4
CCOc1ccc(C2/C(=C(\O)c3c(C)[nH]c(C(=O)OC)c3C)C(=O)C(=O)N2CCN(C)C)cc1 (centres undefined),14.1,-0.1,-1.2,4.6,8.7,30.8
CCCCOc1ccccc1Cn1c(=O)oc2ccccc21,-0.7,13.4,11.0*,2.4,4.5,.
CSc1ncccc1C(=O)Nc1ccc(S(=O)(=O)NC2=NCCCCC2)cc1,4.2,1.0,0.5,.,-0.6,.
COc1ccc(OCC(=O)Nc2sc3c(c2C(=O)NCC2CCCO2)CCC3)cc1 (centres undefined),-4.0,1.9,9.0*,-1.4,-24.9,-62.5
CN(C)c1ccc(-c2nn3c(-c4ccc(Cl)cc4)nnc3s2)cc1,3.5,4.6,1.6,3.8,2.2,18.8
COc1ccc(OC)c(C(=O)c2ccccc2)c1,-14.2,0.1,0.4,1.3,-12.2,81.0*
CS(=O)(=O)N(CC(=O)NCc1cccnc1)C1CCCCC1,-8.8,-4.0,1.2,.,-23.8,.
Cc1cc(N2CCN(C)CC2)nc2ccc(NC(=S)N3CCCCC3)cc12,19.9,2.0,-0.4,.,10.4,.
CC(C)CCN1CCN(Cc2cccc3nonc23)CC1CCO (centres undefined),5.0,9.7,-0.7,.,4.4,-69.6
CC(CC1C(C#N)=C(N)SC(N)=C1C#N)c1ccccc1 (centres undefined),-0.3,-3.9,1.8,6.8,9.2,24.2
CCN(C(=O)COc1cc(=O)n(CC)c2ccccc12)c1cc(Cl)ccc1OC,-15.2,23.4*,-0.8,17.2*,-25.2,.
Cc1ccc(N/C(N)=N/c2nc(CSc3nnc(C)s3)cc(=O)[nH]2)c(C)c1,11.1,20.4*,-0.9,.,-6.1,.
O=C(CNCC1CCCO1)Nc1ccccc1N1CCOCC1 (centres undefined),41.8*,-1.4,1.5,2.0,3.4,.
O=S(=O)(c1ccccc1)N1CC=C(c2ccccc2)CC1,-5.1,3.6,-1.8,.,-4.7,5.9
Cc1sc2nc(C3CCCCC3)nc(SCC(=O)N3CC(=O)Nc4ccccc43)c2c1C,9.2,-0.2,8.5*,2.6,-12.9,-8.3
O=c1[nH]c(CSc2nnc(-c3ccccc3)n2-c2ccccc2)nc2ccccc12,1.8,-2.1,2.5,2.1,-12.1,-28.6
Cc1cc(-c2ccccc2)nc(SCC(=O)c2cccc([N+](=O)[O-])c2)n1,-15.3,11.5,11.0*,2.3,-8.0,.
Cc1ccccc1NC(=S)N(CCN1CCOCC1)Cc1ccccc1F,0.9,1.9,-0.7,.,-5.9,6.7
COc1ccc(/C=N/NC(=O)CSc2ccccc2)cc1OC,-12.2,14.3,0.7,3.1,-5.5,64.3*
Cc1ccc(-c2nnn(CC(=O)N(Cc3cccs3)C(C(=O)NC(C)(C)C)c3ccc(C)o3)n2)o1 (centres undefined),-112.5,35.1*,7.2,39.6*,-80.5,-169.8
COc1ccccc1C(=O)NC(=O)Nc1nc(-c2ccccc2)cc(C(F)(F)F)n1,-16.3,.,.,.,13.2,.
CC(OC(=O)c1ccc(S(=O)(=O)N(C)c2ccccc2)cc1)C(=O)NCCC1=CCCCC1 (centres undefined),-5.7,-1.1,8.8*,1.0,2.7,-9.4
SMILES,NPY-Y1 PAM-ag,NPY-Y1 antag,RAM network inh,NPY-Y2 antag,NPY-Y2 PAM-ag,INS promoter inh
Cc1cc(Oc2ccc(Br)cc2)nc(SCC(=O)c2ccccc2)n1,-71.7,52.2*,5.0,38.8*,-56.2,14.3
CN(c1ccccc1)S(=O)(=O)c1cccc(C(=O)OCC(=O)NCc2ccc3c(c2)OCO3)c1,1.7,1.6,10.3*,3.5,-2.3,.
N=c1c2c(-c3ccccc3)c(-c3ccccc3)n(Cc3ccco3)c2ncn1CCCn1ccnc1,-149.5,57.2*,-0.4,41.4*,-20.4,-84.6
O=C1c2cccc3cccc(c23)C(=O)N1CCCN1CCN(c2ccc(F)cc2)CC1,23.8,10.6,1.3,.,-9.1,10.0
COc1ccc(-c2cc(C)nc(SCC(=O)c3cccc([N+](=O)[O-])c3)n2)cc1,-17.9,9.8,4.3,3.9,-24.6,-18.6
c1ccc(OCCOCCSc2ncccn2)cc1,2.8,-1.6,-0.4,-1.5,-11.2,80.8*
Cc1ccc(-c2nnn(CCC(=O)N3CCCCC3C)n2)cc1 (centres undefined),-8.6,-0.2,1.2,2.0,13.3,71.4*
CC(C)CC(=O)O/N=C1\C(=O)N(Cc2ccc(Cl)cc2)c2ccc([N+](=O)[O-])cc21,16.9,-9.0,8.4*,3.1,31.3,.
CC(NC(=O)COC(=O)C1CSC2(C)CCC(=O)N12)C12CC3CC(CC(C3)C1)C2 (centres undefined),-4.8,16.0,1.0,.,-2.5,.
CCN(CC)c1ccc(NC(=O)CC2Oc3ccccc3NC2=O)c(C)c1 (centres undefined),0.1,2.8,1.5,1.3,11.0,.
CCc1nc(SCC(=O)N2CC(=O)Nc3ccccc32)c2c(C)c(C)sc2n1,1.5,3.2,3.5,1.2,-4.3,.
S=C(NCCc1ccccc1)N/N=C/c1ccc(Cl)cc1,-44.2,.,.,.,-34.8,.
COc1ccc(NC(=O)c2ccc(C(=O)Nc3ccc(OC)cc3OC)cc2)c(OC)c1,2.1,0.7,6.5,.,21.2,6.2
Cc1ccc(C(C(=O)NCC2CCCO2)N(Cc2ccccc2)C(=O)c2ccc(-c3ccccc3)[nH]2)o1 (centres undefined),21.6,0.7,10.1*,3.9,16.2,?
CCc1ccc(OCC(=O)NC(NC(=S)Nc2ccc(Cl)cc2)C(Cl)(Cl)Cl)cc1 (centres undefined),-2.6,-2.1,9.5*,-3.1,-5.0,7.4
O=C(c1cc(Cl)cc(Cl)c1)N1CCOCC1,-2.3,4.3,-0.3,0.3,5.4,86.7*
O=C(Nc1ccccc1N1CCOCC1)C1(c2ccc(Cl)cc2)CCC1,1.0,6.7,9.2*,.,-6.1,.
CS(=O)(=O)N(CC(=O)Nc1ccc(S(=O)(=O)N2CCCC2)cc1)c1cccc(F)c1,23.7,.,.,.,14.4,.
COCCN(C(=O)CSc1nnc(C)n1Cc1ccccc1)c1c(N)n(CC(C)C)c(=O)[nH]c1=O,-9.3,6.1,2.0,.,3.6,.

# Screens (PubChem BioAssay)
